Entries after “also recorded” stand apart in the source; their conditions may differ.
Assays:
rat model of asthma = conditions: inhalation dosing; cited from earlier work
[1] = assay type: in vivo, human
Procedure, shortened: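 Open-label single-dose study in 12 healthy volunteers. Each inhaled 1 mg test compound, with 99mTc surface-associated with the powder and blended with lactose, from a capsule dry-powder inhaler (60 L/min at 4 kPa). 81mKr ventilation and 57Co transmission scans were taken before dosing. Counts were corrected for decay, background and attenuation. Lung deposition was expressed as % of emitted dose (sum of lung, oropharynx, mouthwash, stomach and exhalation filter counts). Device and capsule residue was expressed as % of loaded dose. PI (outer/inner ratio) and sC/P were normalized to 81mKr.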

[2] = Phase I safety: laboratory tests; assay type: in vivo, human
Procedure, shortened: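 Healthy volunteers in single- and multiple-ascending inhaled-dose cohorts, randomized against placebo and blinded to investigator and subject. All dosed subjects were analysed. Change from baseline was assessed in vital signs, 12-lead ECG, spirometry and laboratory tests. Lab monitoring for JAK-related toxicity covered reticulocyte counts, lymphocyte subsets and fasting lipids.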

[3] = Scintigraphy study: plasma PK and safety; assay type: in vivo, human; conditions: single 1 mg radiolabeled dose
[4] = Phase I plasma pharmacokinetics after single; assay type: in vivo, human; conditions: for Cmax: plasma; for T max: median; for AR (Cmin): Cmin Day 14/Cmin Day 1, mean; for Cmax, Day 1 / Cmin, Day 1: first dose; for AUCtau, Day14 / Cmax, Day 14 / Cmin, Day 14: steady-state
Procedure, shortened: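 Randomized, placebo-controlled, blinded study in healthy adults aged 18–65. Part A gave single inhaled doses of 0.15–15 mg; Part B gave 1, 3 or 10 mg q.d. or 15 mg b.i.d. for 14 days via a capsule dry-powder inhaler, each dose over 15 (±5) min. Serial plasma samples were taken from pre-dose to Day 15 (Part A) or Day 42 (Part B). Drug was assayed by HPLC-MS/MS (LLOQ 10 pg/mL). Accumulation ratio = Cmin Day 14/Cmin Day 1.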

JAK1 = conditions: cited from earlier work
[5] = test system: fractional exhaled nitric oxide (FeNO); conditions: patients with mild asthma, inhaled; cited from earlier work
[6] = Part A SAD, range across dose levels

CN(CCC#N)C1CCN(C(=O)Cn2cc(NC(=O)c3cnn4cccnc34)c(-c3cc(Cl)ccc3OC(F)F)n2)CC1 [GDC‐0214]
eosinophil recruitment (rat model of asthma): suppressed | mean emitted dose ([1]; capsule emptying, of loaded dose, 1 mg capsule): approximately 81% | calculated mean dose deposited in the lungs ([1]; from a single capsule (1 mg)): approximately 0.41 mg | Regional airway deposition ratio, PI (penetration index) ([1]; normalized for 81mKr gas distribution, mean (CV%), listed as radiolabeled GDC‐0214): 0.76 (30.47%) | % Emitted dose, Exhaled ([1]; single inhaled 1 mg radiolabeled dose, after the breath-hold, mean): 0.74% | changes in laboratory parameters, ECGs, or vital signs ([2]; Parts A and B): no clinically relevant changes | changes in CD4T cells, CD8T cells, or B cells ([2]; compared to placebo, GDC-0214-treated cohorts): no significant changes | changes from baseline in levels of NK cells, reticulocytes, or low-density lipoprotein cholesterol ([2]; indicators of systemic effects of JAK1 inhibition): no significant changes | tolerability [3]: well tolerated | Cmax ([4]; Part A SAD, 0.15 mg single inhaled dose, mean): 0.0702 ng/mL | T max ([4]; Part A SAD, 0.15 mg): 0.283 h | Cmax ([4]; Part A SAD, 0.5 mg single inhaled dose, mean): 0.301 ng/mL | AUCinf ([4]; Part A SAD, 0.5 mg, mean): 2.458 ng·h/mL | CL/F ([4]; Part A SAD, 0.5 mg, mean): 227 L/h | T 1/2 ([4]; Part A SAD, 0.5 mg, mean): 37.3 h | Vz/F ([4]; Part A SAD, 0.5 mg, mean): 12264 L | T max ([4]; Part A SAD, 0.5 mg): 0.267 h | Cmax ([4]; Part A SAD, 1.5 mg single inhaled dose, mean): 0.763 ng/mL | AUCinf ([4]; Part A SAD, 1.5 mg, mean): 7.32 ng·h/mL | CL/F ([4]; Part A SAD, 1.5 mg, mean): 220 L/h | T 1/2 ([4]; Part A SAD, 1.5 mg, mean): 38.7 h | Vz/F ([4]; Part A SAD, 1.5 mg, mean): 12620 L | T max ([4]; Part A SAD, 1.5 mg): 0.517 h | Cmax ([4]; Part A SAD, 5 mg single inhaled dose, mean): 2.883 ng/mL | AUCinf ([4]; Part A SAD, 5 mg, mean): 34.727 ng·h/mL | CL/F ([4]; Part A SAD, 5 mg, mean): 149 L/h | T 1/2 ([4]; Part A SAD, 5 mg, mean): 36.5 h | Vz/F ([4]; Part A SAD, 5 mg, mean): 7744 L | T max ([4]; Part A SAD, 5 mg): 0.458 h | Cmax ([4]; Part A SAD, 15 mg single inhaled dose, mean): 7.27 ng/mL | AUCinf ([4]; Part A SAD, 15 mg, mean): 96.038 ng·h/mL | CL/F ([4]; Part A SAD, 15 mg, mean): 158 L/h | T 1/2 ([4]; Part A SAD, 15 mg, mean): 39.7 h | Vz/F ([4]; Part A SAD, 15 mg, mean): 9116 L | T max ([4]; Part A SAD, 15 mg): 0.500 h | dose proportionality of mean Cmax and AUC0-inf ([4]; Part A SAD, across cohorts): approximately dose‐proportional | mean CL/F [4, 6]: 149 to 227 L/h | mean apparent volume of distribution (Vz/F) [4, 6]: 7740–12,600 L | t 1/2 ([4]; Part B MAD, 1 mg q.d. for 14 days, mean): 38.5 h | AR (Cmin) ([4]; Part B MAD, 1 mg q.d.): 3.0 | Cmax, Day 1 ([4]; Part B MAD, 1 mg q.d., mean): 0.581 ng/mL | Cmin, Day 1 ([4]; Part B MAD, 1 mg q.d., mean): 0.0594 ng/mL | AUCtau, Day1 ([4]; Part B MAD, 1 mg q.d., mean): 2910 pg·h/mL | AUCtau, Day14 ([4]; Part B MAD, 1 mg q.d., mean): 5969 pg·h/mL | Cmax, Day 14 ([4]; Part B MAD, 1 mg q.d., mean): 810 pg/mL | Cmin, Day 14 ([4]; Part B MAD, 1 mg q.d., mean): 0.167 ng/mL | t 1/2 ([4]; Part B MAD, 3 mg q.d. for 14 days, mean (N 5)): 32.0 h | AR (Cmin) ([4]; Part B MAD, 3 mg q.d.): 2.79 | Cmax, Day 1 ([4]; Part B MAD, 3 mg q.d., mean): 1.51 ng/mL | Cmin, Day 1 ([4]; Part B MAD, 3 mg q.d., mean): 0.164 ng/mL | AUCtau, Day1 ([4]; Part B MAD, 3 mg q.d., mean): 8080 pg·h/mL | AUCtau, Day14 ([4]; Part B MAD, 3 mg q.d., mean): 15,794 pg.h/mL | Cmax, Day 14 ([4]; Part B MAD, 3 mg q.d., mean): 2115 pg/mL | Cmin, Day 14 ([4]; Part B MAD, 3 mg q.d., mean): 0.45 ng/mL | t 1/2 ([4]; Part B MAD, 10 mg q.d. for 14 days, mean): 40.8 h | AR (Cmin) ([4]; Part B MAD, 10 mg q.d.): 3.47 | Cmax, Day 1 ([4]; Part B MAD, 10 mg q.d., mean): 3.77 ng/mL | Cmin, Day 1 ([4]; Part B MAD, 10 mg q.d., mean): 0.517 ng/mL | AUCtau, Day1 ([4]; Part B MAD, 10 mg q.d., mean): 21,300 pg.h/mL | AUCtau, Day14 ([4]; Part B MAD, 10 mg q.d., mean): 52,824 pg.h/mL | Cmax, Day 14 ([4]; Part B MAD, 10 mg q.d., mean): 5982 pg/mL | Cmin, Day 14 ([4]; Part B MAD, 10 mg q.d., mean): 1.78 ng/mL | t 1/2 ([4]; Part B MAD, 15 mg b.i.d. for 14 days, mean): 56.9 h | AR (Cmin) ([4]; Part B MAD, 15 mg b.i.d.): 2.49 | Cmax, Day 1 ([4]; Part B MAD, 15 mg b.i.d., mean): 6.08 ng/mL | Cmin, Day 1 ([4]; Part B MAD, 15 mg b.i.d., mean): 2.09 ng/mL | AUCtau, Day1 ([4]; Part B MAD, 15 mg b.i.d., mean): 39,500 pg.h/mL | AUCtau, Day14 ([4]; Part B MAD, 15 mg b.i.d., mean): 79,907 pg.h/mL | Cmax, Day 14 ([4]; Part B MAD, 15 mg b.i.d., mean): 12,423 pg/mL | Cmin, Day 14 ([4]; Part B MAD, 15 mg b.i.d., mean): 5.26 ng/mL | dose proportionality of Cmax and AUCtau ([4]; Part B MAD, across the three q.d. cohorts): approximately dose‐proportional | steady-state concentrations achieved by ([4]; Part B MAD, q.d. or b.i.d. dosing): ≤ 6 days | time of peak plasma concentrations post-dose ([4]; after inhalation, across cohorts): 15 to 30 min | plasma protein binding-corrected cellular 50% inhibitory concentration of JAK1 (JAK1): 97,000 pg/mL | fractional exhaled nitric oxide (FeNO) [5]: reduced; also recorded: dose‐dependent decreases

Source: publication PMC9099118 (Clinical and Translational Science, 2022)
